The results in this text go back to ChEMBL document CHEMBL4130517, “Discovery of a Tetrahydrobenzisoxazole Series of γ-Secretase Modulators” (ACS Med Chem Lett, 2017).

Calls of active or inactive are those of the source. The rule behind the calls is not given here.

One data set deals with Gamma-secretase. In words: Modulation of gamma-secretase (unknown origin) expressed in HEK293 cells harboring SCP99-Lon mutation assessed as reduction in Abeta42 production after 5 hrs by sandwich immunoassay. The data set is classed as cell-based, Homo sapiens. In short, it runs like this: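 HEK293 cells incubated 5 h with a range of GSM concentrations. Aβ42 in conditioned medium quantified by MSD sandwich electrochemiluminescence immunoassay, using TAG-G2-11 and biotin-4G8 antibodies.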

Data set [1] can be described thus: Dissociation constant, pKa of the compound. Type of data set: physicochemical.
For data set [2], the target named is T1, Gamma-secretase (Homo sapiens) (UniProt Q96BI3+Q9NZ42+Q8WW43+P49768+Q92542+P49810). In words: Modulation of gamma-secretase (unknown origin) expressed in HEK293 cells harboring SCP99-Lon mutation assessed as ratio of total amyloid beta to amyloid beta 42 level after 5 hrs by sandwich immunoassay. The data set is classed as cell-based. In short, it runs like this:
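HEK293 cells exposed 5 h to varied GSM concentrations. Conditioned medium assayed by MSD sandwich electrochemiluminescence immunoassay: Aβ42 with TAG-G2-11/biotin-4G8, total Aβ with TAG-W02/biotin-4G8. Ratio formed from total Aβ and Aβ42.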

The target of data set [3] is T1, Gamma-secretase (Homo sapiens). As to the kind of experiment: Modulation of gamma-secretase (unknown origin) expressed in HEK293 cells harboring SCP99-Lon mutation assessed as reduction in amyloid beta 40 level at 10 uM by surface enhanced laser desorption/ionization mass spectrometry. The data set is classed as cell-based.
For data set [4] the target is unchanged. As to the kind of experiment: Modulation of gamma-secretase (unknown origin) expressed in HEK293 cells harboring SCP99-Lon mutation assessed as increase in amyloid beta 37 level at 10 uM by surface enhanced laser desorption/ionization mass spectrometry. The data set is classed as cell-based.
Data set [5] has the same target. In words: Modulation of gamma-secretase (unknown origin) expressed in HEK293 cells harboring SCP99-Lon mutation assessed as reduction in amyloid beta 42 level at 10 uM by surface enhanced laser desorption/ionization mass spectrometry. The data set is classed as cell-based.
The target is the same in data set [6]. In words: Modulation of gamma-secretase (unknown origin) expressed in HEK293 cells harboring SCP99-Lon mutation assessed as increase in amyloid beta 38 level at 10 uM by surface enhanced laser desorption/ionization mass spectrometry. Type of data set: cell-based.
The test system of data set [7] is P-gp. In words: Substrate activity at P-gp (unknown origin) assessed as permeability across basolateral to apical side. The data set is classed as ADME. The settings on record: human, not told; read-out: permeability.
Data set [8] in a line: Drug uptake in brain of Sprague-Dawley rat at 30 mg/kg, po after 3 hrs by LC-MS/MS analysis. The settings on record: read-out: Drug uptake. Type of data set: ADME, organism-based. In short, it runs like this: (§1)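 Rats given a single oral dose of 30 mg/kg. Plasma and brain collected 3 h post-dose and drug concentration measured; n = 3.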
Data set [9] concerns P-gp. As to the kind of experiment: Substrate activity at P-gp (unknown origin) assessed as permeability across apical to basolateral side. The data set is classed as ADME. The note with it: human, not told; read-out: permeability.
In data set [10] the test system is P-gp. In words: Substrate activity at P-gp (unknown origin) assessed as efflux ratio of permeability across basolateral to apical over apical to basolateral side. The settings on record: human, not told. Type of data set: ADME.
For the next data set, the system named is Rattus norvegicus. In words: Reduction in amyloid beta 42 level in Sprague-Dawley rat cerebrospinal fluid at 30 mg/kg, po administered as single dose after 3 hrs by sandwich immunoassay relative to control. Set-up: scale not given: the % may be the effect or the level left. The data set is classed as functional. In short, it runs like this: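 Non-transgenic rats received a single oral 30 mg/kg dose or vehicle. CSF sampled 3 h later and Aβ42 compared against vehicle-treated animals; n = 5.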

Data set [11] is described as follows: Drug uptake in plasma of Sprague-Dawley rat at 30 mg/kg, po after 3 hrs by LC-MS/MS analysis. The data set is classed as ADME, organism-based. In short, it runs like this:
as §1

What is called IC50 is the concentration needed to halve the response being measured. The term pKa denotes the negative logarithm of the acid dissociation constant. Consider `COc1cc(-c2noc3c2CCCC3NC2CCCCC2)ccc1-n1cnc(C)c1` (stereo not given), for which, at Gamma-secretase, the IC50 worked out at 310 nM. The same compound yielded a pKa in data set [1] of 8.42. The Ratio in [2] is 64.
Turning to `COc1cc(-c2noc3c2CCCC3N(C)Cc2ccc(F)cc2)ccc1-n1cnc(C)c1` (stereo not given), at Gamma-secretase, the IC50 amounted to 250 nM. Besides, the Ratio in data set [2] is 79.
On the same counts, the results for `COc1cc(-c2noc3c2CCCC3(O)Cc2cc(F)cc(F)c2)ccc1-n1cnc(C)c1` (stereo not given) are 150 nM and 102.
Consider `COc1cc(-c2noc3c2CCCC3NCc2ccc(F)cc2)ccc1-n1cnc(C)c1` (stereo not given), for which the IC50 at Gamma-secretase was 130 nM. For the same compound, the pKa in [1] stood at 7.08. The outcome in data set [3], in [4], in data set [5] and in data set [6] was Active. For the same compound, in [2], the Ratio was 32.
For `COc1cc(-c2noc3c2CCCC3NCc2cc(F)cc(F)c2)ccc1-n1cnc(C)c1` (stereo in doubt; 14d) [listing 1 of 2 here], the IC50 on Gamma-secretase stood at 640 nM.
For `COc1cc(-c2noc3c2CCCC3Oc2cc(F)cc(F)c2)ccc1-n1cnc(C)c1` (stereo not given), the IC50 on Gamma-secretase is 200 nM. Also, in [2], the Ratio was determined as 98.
`COc1cc(-c2noc3c2CCCC3NCC(F)(F)F)ccc1-n1cnc(C)c1` (stereo not given): the 50% inhibitory concentration (IC50) on Gamma-secretase turned out to be 460 nM. The compound further showed a pKa in data set [1] of 5.42. In addition, the Ratio in data set [2] was 43.
On to `COc1cc(-c2noc3c2CCCC3N[C@H](C)c2ccc(F)cc2)ccc1-n1cnc(C)c1` (stereo not given in full), for which the IC50 on Gamma-secretase was 260 nM. Also, the Ratio in data set [2] stood at 77.
As to `COc1cc(-c2noc3c2CCCC3Nc2ccc(F)cc2)ccc1-n1cnc(C)c1` (stereo in doubt; 14a) [listing 1 of 2 here], the outcome in data set [3], in data set [4], in data set [5] and in data set [6] was Active. Further, in [2], the Ratio amounted to 499.
As for `COc1cc(-c2noc3c2CCCC3c2cc(F)cc(F)c2)ccc1-n1cnc(C)c1` (stereo not given), on Gamma-secretase, the IC50 was found to be 110 nM. In data set [2], the Ratio is 178.
As a reminder, the efflux ratio is a quotient of directional permeabilities that is used to spot active efflux. With `COc1cc(-c2noc3c2CCCC3Nc2ccc(F)cc2)ccc1-n1cnc(C)c1` (stereo in doubt; 14a) [listing 2 of 2 here], the Papp B→A in the data set with P-gp [7] was determined as 60 ×10⁻⁶ cm/s. The IC50 at Gamma-secretase came out at 39 nM. Besides, in data set [1], the pKa was 5.33. Also, the concentration at 3 h turned out to be 14.3 µM in [8] and 10.4 µM in data set [11]. Further, the Papp A→B with P-gp [9] came to 37.6 ×10⁻⁶ cm/s. Further, in the data set with P-gp [10], the efflux ratio amounted to 1.6. Further, the Activity in the data set with Rattus norvegicus is on record as 58%.
For the compound `COc1cc(-c2noc3c2CCCC3Nc2ccc(F)cc2)ccc1-n1cnc(C)c1` (stereo in doubt; 14b) [listing 1 of 2 here], on Gamma-secretase, the IC50 came to 230 nM.
As to `COc1cc(-c2noc3c2CCCC3NCc2cc(F)cc(F)c2)ccc1-n1cnc(C)c1` (stereo in doubt; 14c) [listing 1 of 2 here], the Papp B→A with P-gp [7] came to 46.2 ×10⁻⁶ cm/s. The IC50 on Gamma-secretase came out at 29 nM. Moreover, the concentration at 3 h in data set [8] was found to be 2.19 µM; in [11] it was 6.01 µM. For the same compound, the Papp A→B in the data set with P-gp [9] was determined as 6.8 ×10⁻⁶ cm/s. Besides, the efflux ratio with P-gp [10] is 6.8.
Consider `COc1cc(-c2noc3c2CCCC3Oc2ccc(F)cc2)ccc1-n1cnc(C)c1` (stereo not given), for which the IC50 on Gamma-secretase stood at 290 nM. Further, the Ratio in data set [2] stood at 68.
The corresponding values for `COc1cc(-c2noc3c2CCCC3(O)c2cc(F)cc(F)c2)ccc1-n1cnc(C)c1` (stereo not given) are 190 nM and 105.
Take `COc1cc(-c2noc3c2CCCC3NCc2cc(F)cc(F)c2)ccc1-n1cnc(C)c1` (stereo in doubt; 14c) [listing 2 of 2 here]: the outcome in data set [3], in [4], in data set [5] and in data set [6] was Active. Besides, in data set [2], the Ratio was determined as 575.
For the compound `COc1cc(-c2noc3c2CCCC3Nc2ccc(F)cc2)ccc1-n1cnc(C)c1` (stereo in doubt; 14b) [listing 2 of 2 here], the Ratio in data set [2] was 86.
Still for that read-out and setting: the value for `COc1cc(-c2noc3c2CCCC3NCc2cc(F)cc(F)c2)ccc1-n1cnc(C)c1` (stereo in doubt; 14d) [listing 2 of 2 here] was 28.
Take `COc1cc(-c2noc3c2CCCC3OCc2cc(F)cc(F)c2)ccc1-n1cnc(C)c1` (stereo not given): the IC50 on Gamma-secretase amounted to 510 nM. The Ratio in data set [2] amounted to 39.
In the case of `CNC1CCCc2c(-c3ccc(-n4cnc(C)c4)c(OC)c3)noc21` (stereo not given), the IC50 at Gamma-secretase came to 12000 nM. The compound further yielded a pKa in [1] of 8.1. Also, the Ratio in data set [2] amounted to 2.
